In ChEMBL document CHEMBL3392992, “Synthesis, antiproliferative activity, and in silico insights of new 3-benzoylamino-benzo[b]thiophene derivatives” (Eur J Med Chem, 2015):

Legend:
HeLa [1] = test: Toxicity against human HeLa cells assessed as effect on cell membrane integrity at 1 to 20 uM after 48 hrs by trypan blue dye exclusion method; assay type: cell-based
HeLa [2] = test: Antiproliferative activity against human HeLa cells assessed as reduction in cell proliferation after 48 hrs by MTT assay; assay type: functional
Outline: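 HeLa cells grown with FBS, 2 mM L-glutamine, penicillin/streptomycin at 37 °C, 5% CO2, seeded at 1.0 × 10^4 cells/cm2 (approx.). After 24 h, medium switched to 5% FBS medium with compounds diluted from 20 mM DMSO stocks, 50 to 0.05 µM, final DMSO ≤0.25% (vehicle control). Incubated 48 h. MTT 0.5 mg/mL for 4 h at 37 °C, formazan dissolved in DMSO, OD 570 nm. GI50 by linear regression of percent growth vs control. Three experiments, each in quadruplicate.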

HeLa [3] = test: Induction of cell cycle arrest in human HeLa cells assessed as increase in accumulation at subG0/G1 phase after 24 to 48 hrs by propidium iodide staining based flow cytometry; assay type: functional; conditions: TDE = time-dependent effect

SMILES	Activity (HeLa [1])	GI50 (HeLa [2]) [µM]	Activity (HeLa [3])
CCOC(=O)c1sc2ccc(NCc3c[nH]cn3)cc2c1NC(=O)c1ccc(C(F)(F)F)cc1	Non-toxic	16.8	
CCOC(=O)c1sc2ccc(NCc3nc[nH]c3C)cc2c1NC(=O)c1ccc(OC)cc1	Non-toxic	8.22	
CCOC(=O)c1sc2ccc(NCc3c[nH]cn3)cc2c1NC(=O)c1ccc(OC)cc1	Non-toxic	12.9	
CCOC(=O)c1sc2ccc(NCc3nc[nH]c3C)cc2c1NC(=O)c1ccc(C(F)(F)F)cc1	Non-toxic	12.8	
CCOC(=O)c1sc2ccc(N)cc2c1NC(=O)c1cc(OC)c(OC)c(OC)c1	Non-toxic	4.66	tde
CCOC(=O)c1sc2ccc(NCc3c[nH]cn3)cc2c1NC(=O)c1ccccc1	Non-toxic	17.9	
CCOC(=O)c1sc2ccc(N)cc2c1NC(=O)c1ccc(F)c(Cl)c1	Non-toxic	12.3	
CCOC(=O)c1sc2ccc(N)cc2c1NC(=O)c1ccccc1	Non-toxic	> 50	
CCOC(=O)c1sc2ccc(N)cc2c1NC(=O)c1ccc(C(F)(F)F)cc1	Non-toxic	6.68	
CCOC(=O)c1sc2ccc(NCc3c[nH]cn3)cc2c1NC(=O)c1ccc(F)c(Cl)c1	Non-toxic	10.7	
CCOC(=O)c1sc2ccc(NCc3c[nH]cn3)cc2c1NC(=O)c1cc(OC)c(OC)c(OC)c1	Non-toxic	6.79	
CCOC(=O)c1sc2ccc(NCc3nc[nH]c3C)cc2c1NC(=O)c1ccc(C)cc1	Non-toxic	11.4	
CCOC(=O)c1sc2ccc(N)cc2c1NC(=O)c1ccc(C)cc1	Non-toxic	24.4	
CCOC(=O)c1sc2ccc(NCc3nc[nH]c3C)cc2c1NC(=O)c1ccc(F)c(Cl)c1	Non-toxic	2.91	tde
CCOC(=O)c1sc2ccc(NCc3nc[nH]c3C)cc2c1NC(=O)c1cc(OC)c(OC)c(OC)c1	Non-toxic	2.23	tde
CCOC(=O)c1sc2ccc(N)cc2c1NC(=O)c1ccc(OC)cc1	Non-toxic	> 50	
CCOC(=O)c1sc2ccc(NCc3nc[nH]c3C)cc2c1NC(=O)c1ccccc1	Non-toxic	23.3	
CCOC(=O)c1sc2ccc(NCc3c[nH]cn3)cc2c1NC(=O)c1ccc(C)cc1	Non-toxic	11.7	
